≈ marks a conversion by molar mass, not a printed value. Peptide text beside a SMILES is read from it.
What was measured:
Staphylococcus aureus [1] = experiment: Compound tested for the activity against Staphylococcus aureus strain 4; format: functional
How it was run: (§1)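 Microbroth dilution in Tryptic Soy Broth; inoculum 5×10^5 CFU/mL; plates incubated at 37 °C for 18-20 h; value reported as minimal inhibitory concentration (µg/mL).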

Pseudomonas aeruginosa [2] = experiment: Compound tested for the antimicrobial activity against Pseudomonas aeruginosa strain 4; format: functional; how it was run: as §1
[3] = Hemolytic activity towards human erythrocytes is evaluated for magainin 2 at peptide concentration of 25 ug/mL; format: functional
How it was run: (§2)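 Washed human erythrocytes from healthy volunteers (3 mL packed cells, PBS pH 7.4 washes, diluted to 20 mL) exposed to peptide in PBS at 25-200 µg/mL, 30 min at 37 °C; supernatant absorbance at 576 nm after centrifugation; 0.1% Triton X-100 taken as 100% hemolysis; duplicates.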

[4] = Hemolytic activity towards human erythrocytes is evaluated for magainin 2 at peptide concentration of 50 µg/mL; format: functional; how it was run: as §2
Pseudomonas aeruginosa [5] = experiment: Compound tested for the antimicrobial activity against Pseudomonas aeruginosa strain 11; format: functional; how it was run: as §1
Pseudomonas aeruginosa [6] = experiment: Compound tested for the antimicrobial activity against Pseudomonas aeruginosa strain 2; format: functional; how it was run: as §1
Staphylococcus aureus [7] = experiment: Compound tested for the activity against Staphylococcus aureus strain 2; format: functional; how it was run: as §1
Staphylococcus aureus [8] = experiment: Compound tested for the activity against Staphylococcus aureus strain 1; format: functional; how it was run: as §1
Enterobacter cloacae [9] = experiment: Compound tested for the antimicrobial activity against Enterobacter cloacae ROS; format: functional, enterobacter cloacaeros
How it was run: (§3)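 MIC by microbroth dilution in Tryptic Soy Broth; inoculum 5×10^5 CFU/mL; plates incubated 18-20 h at 37 °C; assay pH approximately 7.4.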

Enterobacter cloacae [10] = experiment: Compound tested for the antimicrobial activity against Enterobacter cloacae; format: functional; how it was run: as §1
Staphylococcus aureus [11] = experiment: Compound tested for the activity against Staphylococcus aureus strain 5; format: functional; how it was run: as §1
Pseudomonas aeruginosa [12] = experiment: Compound tested for the antimicrobial activity against Pseudomonas aeruginosa strain ATCC 25916; format: functional; how it was run: as §1
Pseudomonas aeruginosa [13] = experiment: Compound tested for in vitro susceptibility against ATCC strain 27853 of Pseudomonas aeruginosa; format: functional; details: ATCC 27853; how it was run: as §1
Escherichia coli = experiment: Compound tested for in vitro susceptibility against ATCC strain 25922 of Escherichia coli; format: functional; details: ATCC25922; how it was run: as §1
Pseudomonas aeruginosa [14] = experiment: Compound tested for the antimicrobial activity against Pseudomonas aeruginosa strain 6; format: functional; how it was run: as §1
[15] = tested on: Acinetobacter calcoaceticus subsp. anitratus; experiment: Compound tested for the antimicrobial activity against Acinetobacter anitratus; format: functional; how it was run: as §3
Staphylococcus aureus [16] = experiment: Compound tested for the activity against Staphylococcus aureus strain 7; format: functional; how it was run: as §1
Staphylococcus aureus [17] = experiment: Compound tested for the activity against Staphylococcus aureus strain ATCC 28953; format: functional; how it was run: as §1
Staphylococcus aureus [18] = experiment: Compound tested for the activity against Staphylococcus aureus strain 8; format: functional; how it was run: as §1
Proteus mirabilis = experiment: Compound tested for the antimicrobial activity against Proteus mirabilis; format: functional; how it was run: as §1
Pseudomonas aeruginosa [19] = experiment: Compound tested for the antimicrobial activity against Pseudomonas aeruginosa strain 9; format: functional; how it was run: as §1
Klebsiella pneumoniae = experiment: Compound tested for the antimicrobial activity against Klebsiella pneumoniae; format: functional; how it was run: as §3
Shigella flexneri = experiment: Compound tested for the antimicrobial activity against Shigella flexneri; format: functional; how it was run: as §3
Pseudomonas aeruginosa [20] = experiment: Compound tested for the antimicrobial activity against Pseudomonas aeruginosa strain 8; format: functional; how it was run: as §1
Pseudomonas aeruginosa [21] = experiment: Compound tested for the antimicrobial activity against Pseudomonas aeruginosa strain 1; format: functional; how it was run: as §1
Pseudomonas aeruginosa [22] = experiment: Compound tested for the antimicrobial activity against Pseudomonas aeruginosa strain 7; format: functional; how it was run: as §1
[23] = Hemolytic activity towards human erythrocytes is evaluated for magainin 2 at peptide concentration of 100 µg/mL; format: functional; how it was run: as §2
Pseudomonas aeruginosa [24] = experiment: Compound tested for the antimicrobial activity against Pseudomonas aeruginosa strain 3; format: functional; how it was run: as §1
Staphylococcus aureus [25] = experiment: Compound tested for the activity against Staphylococcus aureus strain 10; format: functional; how it was run: as §1
Staphylococcus aureus [26] = experiment: Compound tested for the activity against Staphylococcus aureus strain 11; format: functional; how it was run: as §1
[27] = tested on: Salmonella enterica subsp. enterica serovar Anatum; experiment: Compound tested for the antimicrobial activity against S. a natum; format: functional, salmoneila anatum; how it was run: as §1
Pseudomonas aeruginosa [28] = experiment: Compound tested for the antimicrobial activity against Pseudomonas aeruginosa strain 5; format: functional; how it was run: as §1
Pseudomonas aeruginosa [29] = experiment: Compound tested for the antimicrobial activity against Pseudomonas aeruginosa strain 10; format: functional; how it was run: as §1
Staphylococcus aureus [30] = experiment: Compound tested for in vitro susceptibility against ATCC strain 29213 of Staphylococcus aureus; format: functional; how it was run: as §1
[31] = Hemolytic activity towards human erythrocytes is evaluated for magainin 2 at peptide concentration of 200 µg/mL; format: functional; how it was run: as §2
Staphylococcus aureus [32] = experiment: Compound tested for the activity against Staphylococcus aureus strain 9; format: functional; how it was run: as §1
Staphylococcus aureus [33] = experiment: Compound tested for the activity against Staphylococcus aureus strain 6; format: functional; how it was run: as §1
Staphylococcus aureus [34] = experiment: Compound tested for the activity against Staphylococcus aureus strain 3; format: functional; how it was run: as §1
Staphylococcus aureus [35] = experiment: Compound tested for the activity against strain of Staphylococcus aureus ATCC 28953; format: functional; how it was run: as §1

SMILES: CC(C)C[C@H](NC(=O)[C@H](C)NC(=O)[C@H](CCCCN)NC(=O)[C@H](C)NC(=O)[C@H](CC(C)C)NC(=O)[C@H](CCCCN)NC(=O)[C@H](C)NC(=O)[C@H](CC(C)C)NC(=O)[C@H](CCCCN)NC(=O)[C@H](C)NC(=O)[C@H](CC(C)C)NC(=O)[C@H](CCCCN)NC(=O)[C@H](CCCCN)NC(=O)[C@H](C)NC(=O)[C@H](CC(C)C)NC(=O)[C@@H](N)CCCCN)C(=O)O (H-KLAKKLAKLAKLAKAL-OH)
- MIC (Staphylococcus aureus [1]): > 100 µg/mL
- MIC (Pseudomonas aeruginosa [2]): 3.12 µg/mL (≈ 1.83 µM)
- Hemolysis [3]: 1%
- Hemolysis [4]: 1%
- MIC (Pseudomonas aeruginosa [5]): 6.25 µg/mL (≈ 3.66 µM)
- MIC (Pseudomonas aeruginosa [6]): 6.25 µg/mL (≈ 3.66 µM)
- MIC (Staphylococcus aureus [7]): > 100 µg/mL
- MIC (Staphylococcus aureus [8]): > 100 µg/mL
- MIC (Enterobacter cloacae [9]): 12.5 µg/mL (≈ 7.32 µM)
- MIC (Enterobacter cloacae [10]): 3.12 µg/mL (≈ 1.83 µM)
- MIC (Staphylococcus aureus [11]): > 100 µg/mL
- MIC (Pseudomonas aeruginosa [12]): 6.25 µg/mL (≈ 3.66 µM)
- MIC (Pseudomonas aeruginosa [13]): 3.12 µg/mL (≈ 1.83 µM)
- MIC (Escherichia coli): 6.25 µg/mL (≈ 3.66 µM)
- MIC (Pseudomonas aeruginosa [14]): > 100 µg/mL
- MIC [15]: 3.12 µg/mL (≈ 1.83 µM)
- MIC (Staphylococcus aureus [16]): > 100 µg/mL
- MIC (Staphylococcus aureus [17]): > 100 µg/mL
- MIC (Staphylococcus aureus [18]): > 100 µg/mL
- MIC (Proteus mirabilis): > 100 µg/mL
- MIC (Pseudomonas aeruginosa [19]): > 100 µg/mL
- MIC (Klebsiella pneumoniae): 12.5 µg/mL (≈ 7.32 µM)
- MIC (Shigella flexneri): 25 µg/mL (≈ 14.6 µM)
- MIC (Pseudomonas aeruginosa [20]): 50 µg/mL (≈ 29.3 µM)
- MIC (Pseudomonas aeruginosa [21]): 3.12 µg/mL (≈ 1.83 µM)
- MIC (Pseudomonas aeruginosa [22]): 6.25 µg/mL (≈ 3.66 µM)
- Hemolysis [23]: 1%
- MIC (Pseudomonas aeruginosa [24]): 3.12 µg/mL (≈ 1.83 µM)
- MIC (Staphylococcus aureus [25]): > 100 µg/mL
- MIC (Staphylococcus aureus [26]): > 100 µg/mL
- MIC [27]: 25 µg/mL (≈ 14.6 µM)
- MIC (Pseudomonas aeruginosa [28]): 6.25 µg/mL (≈ 3.66 µM)
- MIC (Pseudomonas aeruginosa [29]): > 100 µg/mL
- MIC (Staphylococcus aureus [30]): 12.5 µg/mL (≈ 7.32 µM)
- Hemolysis [31]: 2%
- MIC (Staphylococcus aureus [32]): > 100 µg/mL
- MIC (Staphylococcus aureus [33]): > 100 µg/mL
- MIC (Staphylococcus aureus [34]): > 100 µg/mL

SMILES: CC(C)C[C@H](NC(=O)[C@H](Cc1c[nH]c2ccccc12)NC(=O)[C@H](CCCCN)NC(=O)[C@H](CCCCN)NC(=O)[C@@H](N)Cc1c[nH]c2ccccc12)C(=O)N[C@@H](Cc1c[nH]c2ccccc12)C(=O)N[C@@H](C)C(=O)N[C@@H](CCCCN)C(=O)N[C@@H](Cc1c[nH]c2ccccc12)C(=O)O (H-WKKWLWAKW-OH)
- MIC (Staphylococcus aureus [1]): 50 µg/mL (≈ 37.5 µM)
- MIC (Pseudomonas aeruginosa [2]): 50 µg/mL (≈ 37.5 µM)
- Hemolysis [3]: 1%
- Hemolysis [4]: 1%
- MIC (Pseudomonas aeruginosa [5]): 50 µg/mL (≈ 37.5 µM)
- MIC (Pseudomonas aeruginosa [6]): 12.5 µg/mL (≈ 9.39 µM)
- MIC (Staphylococcus aureus [7]): 25 µg/mL (≈ 18.8 µM)
- MIC (Staphylococcus aureus [8]): 50 µg/mL (≈ 37.5 µM)
- MIC (Staphylococcus aureus [11]): 50 µg/mL (≈ 37.5 µM)
- MIC (Pseudomonas aeruginosa [12]): 50 µg/mL (≈ 37.5 µM)
- MIC (Pseudomonas aeruginosa [13]): 12.5 µg/mL (≈ 9.39 µM)
- MIC (Escherichia coli): 50 µg/mL (≈ 37.5 µM)
- MIC (Pseudomonas aeruginosa [14]): > 100 µg/mL
- MIC (Staphylococcus aureus [16]): 25 µg/mL (≈ 18.8 µM)
- MIC (Staphylococcus aureus [18]): 50 µg/mL (≈ 37.5 µM)
- MIC (Pseudomonas aeruginosa [19]): > 100 µg/mL
- MIC (Staphylococcus aureus [35]): > 100 µg/mL
- MIC (Pseudomonas aeruginosa [20]): 50 µg/mL (≈ 37.5 µM)
- MIC (Pseudomonas aeruginosa [21]): 50 µg/mL (≈ 37.5 µM)
- MIC (Pseudomonas aeruginosa [22]): 50 µg/mL (≈ 37.5 µM)
- Hemolysis [23]: 4%
- MIC (Pseudomonas aeruginosa [24]): 50 µg/mL (≈ 37.5 µM)
- MIC (Staphylococcus aureus [25]): 50 µg/mL (≈ 37.5 µM)
- MIC (Staphylococcus aureus [26]): 50 µg/mL (≈ 37.5 µM)
- MIC (Pseudomonas aeruginosa [28]): 50 µg/mL (≈ 37.5 µM)
- MIC (Pseudomonas aeruginosa [29]): > 100 µg/mL
- MIC (Staphylococcus aureus [30]): 25 µg/mL (≈ 18.8 µM)
- Hemolysis [31]: 5%
- MIC (Staphylococcus aureus [32]): 50 µg/mL (≈ 37.5 µM)
- MIC (Staphylococcus aureus [33]): 50 µg/mL (≈ 37.5 µM)
- MIC (Staphylococcus aureus [34]): > 100 µg/mL
